Laboratory results taken from ChEMBL document CHEMBL4049458, “Structure-Based Optimization of Thiophene[3,2-d]pyrimidine Derivatives as Potent HIV-1 Non-nucleoside Reverse Transcriptase Inhibitors with Improved Potency against Resistance-Associated Variants” (J Med Chem, 2017).

Experiments:
[1] = tested on: Human immunodeficiency virus 1; assay: Antiviral activity against wild type HIV1 3B harboring reverse transcriptase infected in human MT4 cells assessed as protection against virus induced cytotoxicity after 5 days by MTT assay; format: functional, cell-based; settings: Human immunodeficiency virus 1, 3B, MT4, 120 h
[2] = tested on: Human immunodeficiency virus 2; assay: Antiviral activity against HIV2 ROD harboring reverse transcriptase infected in human MT4 cells assessed as protection against virus induced cytotoxicity after 5 days by MTT assay; format: functional, cell-based; settings: Human immunodeficiency virus 2, ISOLATE ROD, MT4, 120 h
[3] = Cytotoxicity against human MT4 cells assessed as cell viability after 5 days by MTT assay; format: cell-based
[4] = Selectivity index, ratio of CC50 for human MT4 cells to EC50 for wild type HIV1 3B harboring reverse transcriptase infected in human MT4 cells
[5] = Selectivity index, ratio of CC50 for human MT4 cells to EC50 for reverse transcriptase L100I mutant in human MT4 cells infected HIV1 3B
[6] = Selectivity index, ratio of CC50 for human MT4 cells to EC50 for reverse transcriptase K103N mutant in human MT4 cells infected HIV1 3B
[7] = Selectivity index, ratio of CC50 for human MT4 cells to EC50 for reverse transcriptase Y181C mutant in human MT4 cells infected HIV1 3B
[8] = Selectivity index, ratio of CC50 for human MT4 cells to EC50 for reverse transcriptase Y188L mutant in human MT4 cells infected HIV1 3B
[9] = Selectivity index, ratio of CC50 for human MT4 cells to EC50 for reverse transcriptase E138K mutant in human MT4 cells infected HIV1 3B
[10] = Selectivity index, ratio of CC50 for human MT4 cells to EC50 for reverse transcriptase F227L/V106A double mutant in human MT4 cells infected HIV1 3B
[11] = Selectivity index, ratio of CC50 for human MT4 cells to EC50 for HIV1 RES056 reverse transcriptase K103N/Y181C double mutant infected in human MT4 cells
[12] = tested on: Human immunodeficiency virus type 1 reverse transcriptase (Human immunodeficiency virus 1), Q72547 [K103N]; assay: Potency index, ratio of EC50 for NVP to EC50 for test compound for reverse transcriptase K103N mutant in human MT4 cells infected HIV1 3B; format: cell-based
[13] = tested on: Human immunodeficiency virus type 1 reverse transcriptase (Human immunodeficiency virus 1), Q72547 [K103N]; assay: Potency index, ratio of EC50 for EFV to EC50 for test compound for reverse transcriptase K103N mutant in human MT4 cells infected HIV1 3B; format: cell-based
[14] = Inhibition of recombinant wild type HIV1 3B reverse transcriptase infected in human MT4 cells assessed as decrease in biotin-dUTP incorporation after 1 hr; format: cell-based; settings: Human immunodeficiency virus 1, 3B, MT4, 1 h
Procedure, shortened: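 Recombinant HIV-1 RT assayed with a kit ELISA. Enzyme, reconstituted template and nucleotides (DIG-dUTP, biotin-dUTP, dTTP) were incubated in incubation buffer with or without inhibitor for 1 h at 37 °C. Product was captured on streptavidin plates for 1 h at 37 °C, then anti-DIG-POD was added for 1 h at 37 °C, followed by ABTS. Read at OD405.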

[15] = AUC(0 to t) in Sprague-Dawley rat at 24 mg/kg, po by LC-MS analysis; format: ADME, organism-based; settings: in vivo
Rattus norvegicus [16] = assay: AUC(0 to infinity) in Sprague-Dawley rat at 24 mg/kg, po by LC-MS analysis; format: ADME, organism-based; set-up: dose 24 mg/kg, route oral, time infinity; settings: in vivo
[17] = AUC(0 to t) in Sprague-Dawley rat at 2 mg/kg, iv by LC-MS analysis; format: ADME, organism-based; settings: in vivo
[18] = AUC(0 to infinity) in Sprague-Dawley rat at 2 mg/kg, iv by LC-MS analysis; format: ADME, organism-based; set-up: dose 2 mg/kg, time infinity, route intravenous; settings: in vivo
[19] = MRT(0 to t) in Sprague-Dawley rat at 24 mg/kg, po by LC-MS analysis; format: ADME, organism-based; settings: in vivo
[20] = MRT(0 to infinity) in Sprague-Dawley rat at 24 mg/kg, po by LC-MS analysis; format: ADME, organism-based; settings: in vivo
[21] = MRT(0 to t) in Sprague-Dawley rat at 2 mg/kg, iv by LC-MS analysis; format: ADME, organism-based; settings: in vivo
[22] = MRT(0 to infinity) in Sprague-Dawley rat at 2 mg/kg, iv by LC-MS analysis; format: ADME, organism-based; settings: in vivo
Rattus norvegicus [23] = assay: VRT(0 to t) in Sprague-Dawley rat at 24 mg/kg, po by LC-MS analysis; format: ADME, organism-based; settings: in vivo
Rattus norvegicus [24] = assay: VRT(0 to infinity) in Sprague-Dawley rat at 24 mg/kg, po by LC-MS analysis; format: ADME, organism-based; settings: in vivo
Rattus norvegicus [25] = assay: VRT(0 to t) in Sprague-Dawley rat at 2 mg/kg, iv by LC-MS analysis; format: ADME, organism-based; settings: in vivo
Rattus norvegicus [26] = assay: VRT(0 to infinity) in Sprague-Dawley rat at 2 mg/kg, iv by LC-MS analysis; format: ADME, organism-based; settings: in vivo
[27] = Apparent half life in Sprague-Dawley rat at 24 mg/kg, po by LC-MS analysis; format: ADME, organism-based; settings: in vivo, read-out: t1/2(app) (converted)
[28] = Apparent half life in Sprague-Dawley rat at 2 mg/kg, iv by LC-MS analysis; format: ADME, organism-based; settings: in vivo, read-out: t1/2(app) (converted)
[29] = Tmax in Sprague-Dawley rat at 24 mg/kg, po by LC-MS analysis; format: ADME, organism-based; settings: in vivo
Rattus norvegicus [30] = assay: Apparent clearance during terminal phase in Sprague-Dawley rat at 2 mg/kg, iv by LC-MS analysis; format: ADME, organism-based; settings: in vivo
[31] = Cmax in Sprague-Dawley rat at 24 mg/kg, po by LC-MS analysis; format: ADME, organism-based; set-up: dose 24 mg/kg, route oral; settings: in vivo
[32] = Cmax in Sprague-Dawley rat at 2 mg/kg, iv by LC-MS analysis; format: ADME, organism-based; set-up: dose 2 mg/kg, route intravenous; settings: in vivo
Mus musculus [33] = assay: Toxicity in Kunming mouse assessed as mortality at 2000 mg/kg, ig administered via gavage measure after 2 weeks; format: organism-based; settings: in vivo, po, 336 h
Mus musculus [34] = assay: Toxicity in Kunming mouse assessed as increase in body weight at 2000 mg/kg, ig administered via gavage measure after 2 weeks; format: organism-based; settings: in vivo, po, 336 h
[35] = Fold resistance, ratio of EC50 for reverse transcriptase E138K mutant in human MT4 cells infected HIV1 3B to EC50 for wild type HIV1 3B harboring reverse transcriptase infected in human MT4 cells; format: functional
Procedure, shortened: (§1)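 MT-4 cells at 6 × 10^5 cells/mL were infected with WT HIV-1 IIIB or RT-mutant strains at 100−300 CCID50, with 5-fold serial compound dilutions in triplicate wells. After 5 days, viability was read by MTT reduction at 540 and 690 nm, using the median OD of three wells. […] Fold resistance is mutant EC50 divided by WT EC50.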

[36] = Fold resistance, ratio of EC50 for reverse transcriptase K103N mutant in human MT4 cells infected HIV1 3B to EC50 for wild type HIV1 3B harboring reverse transcriptase infected in human MT4 cells; format: functional; procedure, shortened: as §1
[37] = Fold resistance, ratio of EC50 for reverse transcriptase L100I mutant in human MT4 cells infected HIV1 3B to EC50 for wild type HIV1 3B harboring reverse transcriptase infected in human MT4 cells; format: functional; procedure, shortened: as §1
[38] = Fold resistance, ratio of EC50 for reverse transcriptase K103N/Y181C double mutant in human MT4 cells infected HIV1 RES056 to EC50 for wild type HIV1 3B harboring reverse transcriptase infected in human MT4 cells; format: functional; procedure, shortened: as §1
[39] = Fold resistance, ratio of EC50 for reverse transcriptase Y181C mutant in human MT4 cells infected HIV1 3B to EC50 for wild type HIV1 3B harboring reverse transcriptase infected in human MT4 cells; format: functional; procedure, shortened: as §1
[40] = Fold resistance, ratio of EC50 for reverse transcriptase Y188L mutant in human MT4 cells infected HIV1 3B to EC50 for wild type HIV1 3B harboring reverse transcriptase infected in human MT4 cells; format: functional; procedure, shortened: as §1
[41] = Fold resistance, ratio of EC50 for reverse transcriptase F227L/V106A double mutant in human MT4 cells infected HIV1 3B to EC50 for wild type HIV1 3B harboring reverse transcriptase infected in human MT4 cells; format: functional; procedure, shortened: as §1

Compound: Cc1cc(C#N)cc(C)c1Oc1nc(NC2CCN(Cc3ccc(S(C)(=O)=O)cc3)CC2)nc2sccc12
- EC50 [1]: 3.56 nM
- EC50 [2]: > 1190 nM
- CC50 at 120 h [3]: 1190 nM
- selectivity ratio ([4]; MT4 cells): 335
- selectivity ratio ([5]; MT4 cells): 152
- selectivity ratio ([6]; MT4 cells): 725
- selectivity ratio ([7]; MT4 cells): 200
- selectivity ratio ([8]; MT4 cells): 124
- selectivity ratio ([9]; MT4 cells): 164
- selectivity ratio ([10]; MT4 cells): 137
- selectivity ratio ([11]; MT4 cells): 28
- Ratio EC50 [12]: 3370
- Ratio EC50 [13]: 50

Compound: Cc1cc(/C=C/C#N)cc(C)c1Oc1nc(NC2CCN(Cc3ccc(S(N)(=O)=O)cc3)CC2)nc2ccsc12
- EC50 [1]: 1.22 nM
- IC50 [14]: 160 nM
- AUC(0-t) [15]: 2320 ng·h/mL
- AUC (Rattus norvegicus [16]): 2692.2 ng·h/mL
- AUC(0-t) [17]: 1370 ng·h/mL
- AUC(0-inf) [18]: 1390 ng·h/mL
- MRT last [19]: 3.71 h
- MRT inf [20]: 5.54 h
- MRT last [21]: 1.57 h
- MRT inf [22]: 1.69 h
- VRT(t) (Rattus norvegicus [23]): 8.11 hr2
- VRT (Rattus norvegicus [24]): 35.67 hr2
- VRT(t) (Rattus norvegicus [25]): 2.78 hr2
- VRT (Rattus norvegicus [26]): 3.72 hr2
- half-life [27]: 3.93 h
- half-life [28]: 1.34 h
- Tmax [29]: 1.7 h
- CLz/F (Rattus norvegicus [30]): 0.242 mL/min/kg
- Cmax [31]: 553 ng/mL
- Cmax [32]: 2220 ng/mL
- Activity (Mus musculus [33]): Non-Toxic
- Activity (Mus musculus [34]): Non-Toxic

Compound: Cc1cc(C#N)cc(C)c1Oc1nc(NC2CCC(NCc3ccc([N+](=O)[O-])cc3)CC2)nc2ccsc12 (stereo not given)
- EC50 [1]: 100 nM
- EC50 [2]: > 54400 nM
- CC50 at 120 h [3]: 54400 nM
- selectivity ratio ([4]; MT4 cells): 544
- selectivity ratio ([5]; MT4 cells): 35
- selectivity ratio ([6]; MT4 cells): 79
- selectivity ratio ([7]; MT4 cells): ≤ 2
- selectivity ratio ([8]; MT4 cells): 5
- selectivity ratio ([9]; MT4 cells): 344
- selectivity ratio ([10]; MT4 cells): 84
- selectivity ratio ([11]; MT4 cells): < 1
- Ratio EC50 [35]: 1.6

Compound: Cc1cc(C#N)cc(C)c1Oc1nc(Nc2ccc(C#N)cc2)nc(N)c1Br [ETRAVIRINE]
- EC50 [1]: 4.07 nM
- CC50 at 120 h [3]: > 4590 nM
- selectivity ratio [4]: > 1130
- selectivity ratio [5]: > 853
- selectivity ratio [6]: > 1950
- selectivity ratio [7]: > 291
- selectivity ratio [8]: > 224
- selectivity ratio [9]: > 318
- selectivity ratio [10]: 156
- selectivity ratio [11]: > 270
- Ratio EC50 [36]: 0.6 - 7.2
- Ratio EC50 [35]: 0.6 - 7.2
- Ratio EC50 [37]: 1.3
- Ratio EC50 [38]: 4.2
- Ratio EC50 [39]: 0.6 - 7.2
- Ratio EC50 [40]: 0.6 - 7.2
- Ratio EC50 [41]: 0.6 - 7.2
- IC50 [14]: 1000 nM
